Results: ChEMBL document CHEMBL1126281, “Synthesis and dopaminergic activity of some 3-(1,2,3,6-tetrahydro-1-pyridylalkyl)indoles. A novel conformational model to explain structure-activity relationships” (J Med Chem, 1992)

Key:
D(2) dopamine receptor [1] = biological target: T1, D(2) dopamine receptor (Rattus norvegicus, UniProt P61169); assay: Evaluated for its ability to displace tritiated receptor ligand in rat striatal membranes 3[H]spiperone, a dopamine antagonist; assay type: functional, cell membranes, Striatum, Membrane
T1 sequence (P61169 whole entry): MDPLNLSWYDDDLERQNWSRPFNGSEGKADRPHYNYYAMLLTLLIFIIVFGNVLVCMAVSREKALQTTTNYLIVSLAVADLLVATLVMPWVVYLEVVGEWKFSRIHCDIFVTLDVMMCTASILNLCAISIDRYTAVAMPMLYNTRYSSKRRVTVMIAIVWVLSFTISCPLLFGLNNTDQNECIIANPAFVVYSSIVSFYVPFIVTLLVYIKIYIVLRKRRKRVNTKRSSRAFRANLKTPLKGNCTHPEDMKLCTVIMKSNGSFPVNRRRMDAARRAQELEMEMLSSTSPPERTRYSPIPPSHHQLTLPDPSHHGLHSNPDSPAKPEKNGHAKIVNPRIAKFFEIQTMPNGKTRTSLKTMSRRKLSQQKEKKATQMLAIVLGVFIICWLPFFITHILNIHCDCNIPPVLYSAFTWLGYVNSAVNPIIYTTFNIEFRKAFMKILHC

Rattus norvegicus [2] = assay: Evaluated in vivo for its ability to induce contralateral rotational behavior in rats with unilateral, 6-hydroxy DA induced lesions of the substantia nigra at 3 mg/kg dosage orally; assay type: functional; conditions: route oral
How it was run: (§1)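 Rats given a unilateral 6-hydroxydopamine injection into the substantia nigra (8 μg per rat) at least 1 month earlier. Drug was given orally or subcutaneously and contralateral turns were recorded. Totals are cumulative at 1 h or 2 h after dosing, reported as means ± SEM with n = 3-6 rats.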

D(2) dopamine receptor [3] = biological target: T1, D(2) dopamine receptor; assay: Evaluated for its ability to displace tritiated receptor ligand in rat striatal membranes [3H]ADTN, a dopamine agonist; assay type: functional, cell membranes, Striatum, Membrane
Rattus norvegicus [4] = assay: Compound was evaluated for D2 dopaminergic activity measured as total contralateral turns after 1 hr at a dose of 0.03 mg/kg administered subcutaneously.; assay type: functional; conditions: route subcutaneous; how it was run: as §1
Rattus norvegicus [5] = assay: Compound was evaluated for D2 dopaminergic activity measured as total contralateral turns after 1 hr at a dose of 3 mg/kg peroral administration.; assay type: functional; conditions: route oral; how it was run: as §1
Rattus norvegicus [6] = assay: Compound was evaluated for D2 dopaminergic activity measured as total contralateral turns after 1 hr at a dose of 0.1 mg/kg peroral administration.; assay type: functional; conditions: route oral; how it was run: as §1
Rattus norvegicus [7] = assay: Compound was evaluated for D2 dopaminergic activity measured as total contralateral turns after 2 hr at a dose of 0.3 mg/kg peroral administration.; assay type: functional; conditions: route oral; how it was run: as §1
Rattus norvegicus [8] = assay: compound was evaluated for increase striatal acetyl choline (AcCh) concentration in intact rat administered subcutaneously.; assay type: functional; conditions: sc
Rattus norvegicus [9] = assay: Compound was evaluated for D2 dopaminergic activity measured as total contralateral turns after 2 hr at a dose of 1 mg/kg peroral administration.; assay type: functional; conditions: route oral; how it was run: as §1
Rattus norvegicus [10] = assay: Compound was evaluated for D2 dopaminergic activity measured as total contralateral turns after 1 hr at a dose of 1 mg/kg peroral administration.; assay type: functional; conditions: route oral; how it was run: as §1
Rattus norvegicus [11] = assay: Compound was evaluated for D2 dopaminergic activity measured as total contralateral turns after 2 hr at a dose of 3 mg/kg peroral administration.; assay type: functional; conditions: route oral; how it was run: as §1
Rattus norvegicus [12] = assay: Compound was evaluated for D2 dopaminergic activity measured as total contralateral turns after 2 hr at a dose of 0.03 mg/kg administered subcutaneously.; assay type: functional; conditions: route subcutaneous; how it was run: as §1
Rattus norvegicus [13] = assay: Compound was evaluated for D2 dopaminergic activity measured as total contralateral turns after 2 hr at a dose of 0.1 mg/kg peroral administration.; assay type: functional; conditions: route oral; how it was run: as §1
Rattus norvegicus [14] = assay: Compound was evaluated for D2 dopaminergic activity measured as total contralateral turns after 2 hr at a dose of 0.1 mg/kg administered subcutaneously.; assay type: functional; conditions: route subcutaneous; how it was run: as §1
D(2) dopamine receptor [15] = biological target: T1, D(2) dopamine receptor; assay: Compound was evaluated for its ability to displace tritiated receptor ligand in rat striatal membranes 3[H]spiperone, a dopamine antagonist; assay type: functional, cell membranes, Striatum, Membrane
How it was run: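 Rat striatal membranes (0.3–1.0 mg protein/mL) with 0.1 nmol/l [³H]spiperone in 50 mmol Tris/HCl, pH 7.7, plus 0.1% ascorbic acid. Incubated 15 min at 37 °C, stopped by rapid filtration and three ice-cold washes. Nonspecific binding was defined with 1 μmol/L (+)-butaclamol. Values are means ± SD of 2-4 independent determinations, with triplicates per concentration.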

Rattus norvegicus [16] = assay: Compound was evaluated for D2 dopaminergic activity measured as total contralateral turns after 1 hr at a dose of 0.1 mg/kg administered subcutaneously.; assay type: functional; conditions: route subcutaneous; how it was run: as §1
Rattus norvegicus [17] = assay: Compound was evaluated for D2 dopaminergic activity measured as total contralateral turns after 1 hr at a dose of 0.3 mg/kg peroral administration.; assay type: functional; conditions: route oral; how it was run: as §1
Rattus norvegicus [18] = assay: Compound was evaluated for increase striatal acetyl choline (AcCh) concentration in intact rat administered subcutaneously.; assay type: functional; conditions: sc
Rattus norvegicus [19] = assay: Compound was evaluated for D2 dopaminergic activity measured as total contralateral turns expressed as mean after 1 hr at a dose of 1 mg/kg peroral administration; assay type: functional; conditions: route oral; how it was run: as §1
Rattus norvegicus [20] = assay: Compound was evaluated for D2 dopaminergic activity measured as total contralateral turns expressed as mean after 2 hr at a dose of 1 mg/kg peroral administration; assay type: functional; conditions: route oral; how it was run: as §1
Rattus norvegicus [21] = assay: Compound was evaluated for D2 dopaminergic activity measured as total contralateral turns expressed as mean after 2 hr at a dose of 0.1 mg/kg administered subcutaneously; assay type: functional; conditions: route subcutaneous; how it was run: as §1
Rattus norvegicus [22] = assay: Compound was evaluated for D2 dopaminergic activity measured as total contralateral turns expressed as mean after 2 hr at a dose of 3 mg/kg peroral administration.; assay type: functional; conditions: route oral; how it was run: as §1
Rattus norvegicus [23] = assay: Compound was evaluated for D2 dopaminergic activity measured as total contralateral turns expressed as mean after 2 hr at a dose of 0.3 mg/kg administered subcutaneously; assay type: functional; conditions: route subcutaneous; how it was run: as §1
Rattus norvegicus [24] = assay: Compound was evaluated for D2 dopaminergic activity measured as total contralateral turns expressed as mean after 1 hr at a dose of 0.3 mg/kg administered subcutaneously; assay type: functional; conditions: route subcutaneous; how it was run: as §1
D(2) dopamine receptor [25] = biological target: T1, D(2) dopamine receptor; assay: Compound was evaluated for its ability to displace tritiated receptor ligand in rat striatal membranes [3H]ADTN, a dopamine agonist; assay type: functional, cell membranes, Striatum, Membrane
Rattus norvegicus [26] = assay: Compound was evaluated for D2 dopaminergic activity measured as total contralateral turns expressed as mean after 1 hr at a dose of 0.1 mg/kg administered subcutaneously; assay type: functional; conditions: route subcutaneous; how it was run: as §1
Rattus norvegicus [27] = assay: Compound was evaluated for D2 dopaminergic activity measured as total contralateral turns expressed as mean after 1 hr at a dose of 0.3 mg/kg peroral administration.; assay type: functional; conditions: route oral; how it was run: as §1
Rattus norvegicus [28] = assay: Compound was evaluated for D2 dopaminergic activity measured as total contralateral turns expressed as mean after 2 hr at a dose of 0.3 mg/kg peroral administration.; assay type: functional; conditions: route oral; how it was run: as §1
Rattus norvegicus [29] = assay: Compound was evaluated for D2 dopaminergic activity measured as total contralateral turns expressed as mean after 1 hr at a dose of 3 mg/kg peroral administration.; assay type: functional; conditions: route oral; how it was run: as §1

SMILES	IC50 (D(2) dopamine receptor [1]) [nM]	Turns/first hour (Rattus norvegicus [2])	Ki (D(2) dopamine receptor [3]) [nM]	other results
c1ccc(C2CCN(CCCCc3c[nH]c4ccccc34)CC2)cc1	> 100	<50	> 100	–
COc1ccc(C2=CCN(CCCCc3c[nH]c4ccccc34)CC2)cc1	700	<50	41	–
C1=C(c2ccccc2)CCN(CCCc2c[nH]c3ccccc23)C1	50	~250	12	–
C1=CCN(CCCCc2c[nH]c3ccccc23)CC1	> 1000	<100	> 1000	–
Fc1ccc(C2=CCN(CCCCc3c[nH]c4ccccc34)CC2)cc1	90	<100	15	–
COc1ccc2c(CCCCN3CC=C(c4ccccc4)CC3)c[nH]c2c1	9	792	1.8	–
Oc1ccc2[nH]cc(CCCCN3CC=C(c4ccccc4)CC3)c2c1 [ROXINDOLE]	–	948	0.88	Turns (Rattus norvegicus [4]): 399; Turns (Rattus norvegicus [5]): 926; Turns (Rattus norvegicus [6]): 251; Turns (Rattus norvegicus [7]): 534; ED50 (Rattus norvegicus [8]): > 30 mg/kg; Turns (Rattus norvegicus [9]): 1694; Turns (Rattus norvegicus [10]): 830; Turns (Rattus norvegicus [11]): 2010; Turns (Rattus norvegicus [12]): 718; Turns (Rattus norvegicus [13]): 287; Turns (Rattus norvegicus [14]): 2246; IC50 (D(2) dopamine receptor [15]): 5.95 nM; Turns (Rattus norvegicus [16]): 1132; Turns (Rattus norvegicus [17]): 397
Oc1ccc2c(CCCCN3CC=C(c4ccccc4)CC3)c[nH]c2c1	8	786	2.5	–
Clc1ccc2[nH]cc(CCCCN3CC=C(c4ccccc4)CC3)c2c1	50	<50	3.1	–
Cn1cc(CCCCN2CC=C(c3ccccc3)CC2)c2ccccc21	100	121	15	–
COc1ccc2[nH]cc(CCCCN3CC=C(c4ccccc4)CC3)c2c1	20	504	4.4	–
CN1CCc2cccc3c2[C@H]1Cc1ccc(O)c(O)c1-3 [APOMORPHINE]	–	–	–	Turns (Rattus norvegicus [4]): 1268; ED50 (Rattus norvegicus [18]): 0.28 mg/kg
C1=C(c2ccccc2)CCN(CCCCc2c[nH]c3ccccc23)C1	105	864	–	ED50 (Rattus norvegicus [18]): > 3 mg/kg; Turns (Rattus norvegicus [19]): 201; Turns (Rattus norvegicus [20]): 412; Turns (Rattus norvegicus [21]): 68; Turns (Rattus norvegicus [22]): 1731; Turns (Rattus norvegicus [23]): 936; Turns (Rattus norvegicus [24]): 422; Ki (D(2) dopamine receptor [25]): 6.39 nM; Turns (Rattus norvegicus [26]): 44; Turns (Rattus norvegicus [27]): 99; Turns (Rattus norvegicus [28]): 236; Turns (Rattus norvegicus [29]): 825
C1=C(c2ccccc2)CCN(CCCCCCc2c[nH]c3ccccc23)C1	40	<100	4.3	–
Fc1ccc2[nH]cc(CCCCN3CC=C(c4ccccc4)CC3)c2c1	10	552	1.6	–
Cc1[nH]c2ccccc2c1CCCCN1CC=C(c2ccccc2)CC1	50	318	5.4	–
Clc1ccccc1C1=CCN(CCCCc2c[nH]c3ccccc23)CC1	100	<50	21	–
Clc1ccc(C2=CCN(CCCCc3c[nH]c4ccccc34)CC2)cc1	100	100	46	–
C1=C(c2ccccc2)CCN(CCCCCc2c[nH]c3ccccc23)C1	60	<50	13	–
C1=C(c2ccccc2)CCN(CCc2c[nH]c3ccccc23)C1	100	<50	81	–
Fc1ccccc1C1=CCN(CCCCc2c[nH]c3ccccc23)CC1	20	186	4	–
